Results from ChEMBL document CHEMBL4715736, “Identification of anticancer agents based on the thieno[2,3-b]pyridine and 1H-pyrazole molecular scaffolds” (2016).

Columns and labels:
Type in all cases: functional
HT-29 = assay: Growth inhibition of human HT-29 cells assessed as cell growth at 0.01 uM incubated for 48 hrs by sulforhodamine B assay relative to control; details: read-out: Activity
DU-145 [1] = assay: Growth inhibition of human DU-145 cells assessed as cell growth at 0.01 uM incubated for 48 hrs by sulforhodamine B assay relative to control; details: read-out: Activity
Method in brief: (§1)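 NCI Developmental Therapeutics Program NCI60 panel. Compounds that were active in the 10 µM one-dose screen went on to dose–response testing. Growth at each concentration is expressed relative to untreated control (100%). GI50 (concentration giving 50% of maximal inhibition of proliferation) and TGI (concentration giving total growth inhibition) were derived from the curves.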

MDA-MB-231 [2] = assay: Growth inhibition of human MDA-MB-231 cells assessed as cell growth at 0.01 uM incubated for 48 hrs by sulforhodamine B assay relative to control; details: read-out: Activity
NCI-H522 [3] = assay: Growth inhibition of human NCI-H522 cells assessed as cell growth at 0.1 uM incubated for 48 hrs by sulforhodamine B assay relative to control; details: read-out: Activity
CAKI-1 = assay: Growth inhibition of human CAKI-1 cells assessed as cell growth at 0.1 uM incubated for 48 hrs by sulforhodamine B assay relative to control; details: read-out: Activity; method in brief: as §1
SN12C = assay: Growth inhibition of human SN12C cells assessed as cell growth at 0.1 uM incubated for 48 hrs by sulforhodamine B assay relative to control; details: read-out: Activity
TK-10 = assay: Growth inhibition of human TK-10 cells assessed as cell growth at 0.1 uM incubated for 48 hrs by sulforhodamine B assay relative to control; details: read-out: Activity
UO-31 [4] = assay: Growth inhibition of human UO-31 cells assessed as cell growth at 0.1 uM incubated for 48 hrs by sulforhodamine B assay relative to control; details: read-out: Activity
DU-145 [5] = assay: Growth inhibition of human DU-145 cells assessed as cell growth at 0.1 uM incubated for 48 hrs by sulforhodamine B assay relative to control; details: read-out: Activity; method in brief: as §1
MDA-MB-231 [6] = assay: Growth inhibition of human MDA-MB-231 cells assessed as cell growth at 0.1 uM incubated for 48 hrs by sulforhodamine B assay relative to control; details: read-out: Activity
SR = assay: Growth inhibition of human SR cells assessed as cell growth at 1 uM incubated for 48 hrs by sulforhodamine B assay relative to control; details: read-out: Activity
HOP-92 = assay: Growth inhibition of human HOP-92 cells assessed as cell growth at 1 uM incubated for 48 hrs by sulforhodamine B assay relative to control; details: read-out: Activity
NCI-H23 [7] = assay: Growth inhibition of human NCI-H23 cells assessed as cell growth at 1 uM incubated for 48 hrs by sulforhodamine B assay relative to control; details: read-out: Activity
Malme-3M [8] = assay: Growth inhibition of human Malme-3M cells assessed as cell growth at 1 uM incubated for 48 hrs by sulforhodamine B assay relative to control; details: read-out: Activity
UACC-257 = assay: Growth inhibition of human UACC-257 cells assessed as cell growth at 1 uM incubated for 48 hrs by sulforhodamine B assay relative to control; details: read-out: Activity
OVCAR-4 = assay: Growth inhibition of human OVCAR-4 cells assessed as cell growth at 1 uM incubated for 48 hrs by sulforhodamine B assay relative to control; details: read-out: Activity
BT-549 [9] = assay: Growth inhibition of human BT-549 cells assessed as cell growth at 1 uM incubated for 48 hrs by sulforhodamine B assay relative to control; details: read-out: Activity
NCI-H522 [10] = assay: Growth inhibition of human NCI-H522 cells assessed as cell growth at 100 uM incubated for 48 hrs by sulforhodamine B assay relative to control; details: read-out: Activity
SNB-19 = assay: Growth inhibition of human SNB-19 cells assessed as cell growth at 100 uM incubated for 48 hrs by sulforhodamine B assay relative to control; details: read-out: Activity
Malme-3M [11] = assay: Growth inhibition of human Malme-3M cells assessed as cell growth at 100 uM incubated for 48 hrs by sulforhodamine B assay relative to control; details: read-out: Activity
MDA-MB-435 = assay: Growth inhibition of human MDA-MB-435 cells assessed as cell growth at 100 uM incubated for 48 hrs by sulforhodamine B assay relative to control; details: read-out: Activity
SK-MEL-28 [12] = assay: Growth inhibition of human SK-MEL-28 cells assessed as cell growth at 100 uM incubated for 48 hrs by sulforhodamine B assay relative to control; details: read-out: Activity
BT-549 [13] = assay: Growth inhibition of human BT-549 cells assessed as cell growth at 100 uM incubated for 48 hrs by sulforhodamine B assay relative to control; details: read-out: Activity
CCRF-CEM = assay: Growth inhibition of human CCRF-CEM cells incubated for 48 hrs by sulforhodamine B assay; method in brief: as §1
NCI-H23 [14] = assay: Growth inhibition of human NCI-H23 cells incubated for 48 hrs by sulforhodamine B assay
Method in brief: (§2)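 NCI60 panel at the NCI Developmental Therapeutics Program. Only compounds active in the 10 µM screen went to dose-response testing. GI50, the concentration giving 50% of maximal inhibition of proliferation, and TGI, the concentration giving total growth inhibition, were derived from the dose-response curves.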

COLO 205 = assay: Growth inhibition of human COLO 205 cells incubated for 48 hrs by sulforhodamine B assay; method in brief: as §1
KM12 = assay: Growth inhibition of human KM12 cells incubated for 48 hrs by sulforhodamine B assay; method in brief: as §2
SK-MEL-28 [15] = assay: Growth inhibition of human SK-MEL-28 cells incubated for 48 hrs by sulforhodamine B assay
Method in brief: (§3)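 NCI DTP 60-line human tumour panel. Dose-response curves were run only for ligands active in the initial 10 µM screen. GI50 (concentration giving 50% of maximal inhibition of proliferation) and TGI (concentration giving total growth inhibition) were derived from these curves.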

OVCAR-3 = assay: Growth inhibition of human OVCAR-3 cells incubated for 48 hrs by sulforhodamine B assay; details: for CC50: read-out: LC50 (the source's name); method in brief: as §3
UO-31 [16] = assay: Growth inhibition of human UO-31 cells incubated for 48 hrs by sulforhodamine B assay; details: for CC50: read-out: LC50 (the source's name); method in brief: as §3
DU-145 [17] = assay: Growth inhibition of human DU-145 cells incubated for 48 hrs by sulforhodamine B assay; details: for CC50: read-out: LC50 (the source's name); method in brief: as §1
MDA-MB-231 [18] = assay: Growth inhibition of human MDA-MB-231 cells incubated for 48 hrs by sulforhodamine B assay; details: for CC50: read-out: LC50 (the source's name); method in brief: as §2
NCI/ADR-RES = assay: Growth inhibition of human NCI/ADR-RES cells assessed as cell growth at 100 uM incubated for 48 hrs by sulforhodamine B assay relative to control; details: read-out: Activity
ACHN = assay: Growth inhibition of human ACHN cells incubated for 48 hrs by sulforhodamine B assay; method in brief: as §1

## CN1CCc2nc3sc(C(N)=O)c(N)c3c(-c3cccs3)c2C1
HT-29
  growth at 0.01 µM: 106%
DU-145 [1]
  growth at 0.01 µM: 111%
MDA-MB-231 [2]
  growth at 0.01 µM: 106%
NCI-H522 [3]
  growth at 0.1 µM: 100%
CAKI-1
  growth at 0.1 µM: 82%
SN12C
  growth at 0.1 µM: 93%
TK-10
  growth at 0.1 µM: 99%
UO-31 [4]
  growth at 0.1 µM: 102%
DU-145 [5]
  growth at 0.1 µM: 115%
MDA-MB-231 [6]
  growth at 0.1 µM: 109%
SR
  growth at 1 µM: 71%
HOP-92
  growth at 1 µM: 104%
NCI-H23 [7]
  growth at 1 µM: 89%
Malme-3M [8]
  growth at 1 µM: 131%
UACC-257
  growth at 1 µM: 111%
OVCAR-4
  growth at 1 µM: 108%
BT-549 [9]
  growth at 1 µM: 92%
NCI-H522 [10]
  growth at 100 µM: -26%
SNB-19
  growth at 100 µM: 14%
Malme-3M [11]
  growth at 100 µM: -11%
MDA-MB-435
  growth at 100 µM: 3%
SK-MEL-28 [12]
  growth at 100 µM: -18%
BT-549 [13]
  growth at 100 µM: -8%
CCRF-CEM
  GI50: 3.77 µM
  LC50: > 100 µM
  TGI: > 100 µM
NCI-H23 [14]
  GI50: 2.87 µM
  LC50 (50% lethal concentration): > 100 µM
  TGI: 12.6 µM
COLO 205
  GI50: 1.43 µM
  LC50 (concentration killing 50% of cells): 9.35 µM
  TGI: 3.66 µM
KM12
  GI50: 2.7 µM
  LC50: > 100 µM
  TGI: > 100 µM
SK-MEL-28 [15]
  GI50: 2.91 µM
  LC50: > 100 µM
  TGI: 9.59 µM
OVCAR-3
  GI50: 2.16 µM
  TGI: 6.23 µM
  CC50: > 100 µM
UO-31 [16]
  GI50: 3.47 µM
  TGI: > 100 µM
  CC50: > 100 µM
DU-145 [17]
  GI50: 3.91 µM
  TGI: 86.9 µM
  CC50: > 100 µM
MDA-MB-231 [18]
  GI50: 4.77 µM
  TGI: > 100 µM
  CC50: > 100 µM

## CCc1ccccc1NC(=O)c1sc2nc3c(cc2c1N)C(=O)CCC3
HT-29
  growth at 0.01 µM: 95%
DU-145 [1]
  growth at 0.01 µM: 105%
MDA-MB-231 [2]
  growth at 0.01 µM: 97%
NCI-H522 [3]
  growth at 0.1 µM: 88%
CAKI-1
  growth at 0.1 µM: 90%
SN12C
  growth at 0.1 µM: 88%
TK-10
  growth at 0.1 µM: 97%
UO-31 [4]
  growth at 0.1 µM: 85%
DU-145 [5]
  growth at 0.1 µM: 103%
MDA-MB-231 [6]
  growth at 0.1 µM: 90%
SR
  growth at 1 µM: 20%
HOP-92
  growth at 1 µM: 35%
Malme-3M [8]
  growth at 1 µM: 50%
UACC-257
  growth at 1 µM: 52%
OVCAR-4
  growth at 1 µM: 45%
BT-549 [9]
  growth at 1 µM: 50%
NCI-H522 [10]
  growth at 100 µM: 19%
SNB-19
  growth at 100 µM: 11%
Malme-3M [11]
  growth at 100 µM: -5%
MDA-MB-435
  growth at 100 µM: -48%
SK-MEL-28 [12]
  growth at 100 µM: 11%
NCI/ADR-RES
  growth at 100 µM: -6%
BT-549 [13]
  growth at 100 µM: 11%
CCRF-CEM
  GI50: 0.328 µM
  LC50: > 100 µM
  TGI: > 100 µM
COLO 205
  GI50: 0.252 µM
  LC50 (concentration killing 50% of cells): > 100 µM
  TGI: 19.8 µM
KM12
  GI50: 0.402 µM
  LC50: > 100 µM
  TGI: > 100 µM
SK-MEL-28 [15]
  GI50: 0.001 µM
  LC50: > 100 µM
  TGI: > 100 µM
OVCAR-3
  GI50: 0.367 µM
  TGI: 15.8 µM
  CC50: > 100 µM
ACHN
  GI50: 0.0188 µM
  TGI: > 100 µM
ACHN; read-out: LC50 (the source's name)
  CC50: > 100 µM
UO-31 [16]
  GI50: 14.8 µM
  TGI: > 100 µM
  CC50: > 100 µM
DU-145 [17]
  GI50: 0.499 µM
  TGI: > 100 µM
  CC50: > 100 µM
MDA-MB-231 [18]
  GI50: 1.25 µM
  TGI: > 100 µM
  CC50: > 100 µM
